# Assay results of several laboratories.
# Compare with care: the assays were run in different laboratories.
# Cell line: MDA-MB-231
# Read-out: cell growth or viability
SMILES,assay,conditions,GI50 [nM]
COc1cccc2c1C(=O)c1c(O)c3c(c(O)c1C2=O)C[C@@](O)(C(=O)CO)C[C@@H]3O[C@H]1C[C@H](N)[C@H](O)[C@H](C)O1,MTT,72 h,53.3
COc1ccc(OC)c(CN2CCc3cc(OS(N)(=O)=O)c(OC)cc3C2)c1,WST-1,96 h,1850
COc1cc2c(cc1OS(N)(=O)=O)CCN(Cc1cc(Cl)c(OC)c(OC)c1)C2,WST-1,96 h,40
CC(=O)c1c(C)c2cnc(Nc3ccc(N4CCNCC4)cn3)nc2n(C2CCCC2)c1=O,resazurin,,250
COc1ccc(OC)c(CN2CCc3cc(O)c(OC)cc3C2)c1,WST-1,96 h,37000
COc1cc2c(cc1O)CC[C@@H]1[C@@H]2CC[C@]2(C)[C@@H](O)CC[C@@H]12,,48 h,1700
CCOc1c(OC)cc(CN2CCc3cc(OS(N)(=O)=O)c(OC)cc3C2)cc1OC,WST-1,96 h,70
COc1cc2c(cc1OS(N)(=O)=O)CCN(Cc1ccc(OC)c(OC)c1OC)C2,WST-1,96 h,11900
COc1cc2c(cc1O)CCN(Cc1cc(Br)c(OC)c(OC)c1)C2,WST-1,96 h,200
Cc1cc2c(cc1N1C(=O)c3cccc4c(CCCO)ccc(c34)C1=O)n(C)c(=O)n2C (racemic),resazurin,,> 10000
